Hits are enriched below; roughly 9.2% of the tested compounds scored in any of these assays.
ERb coact inh: blocks coactivator binding to human estrogen receptor beta | inhibition, % at 25.6 µM | Q92731 | 86,000 compounds, 1.3% hits | AID 633 | TR-FRET ER-beta LBD / SRC1-Cy5 peptide binding; receptor agonist-loaded with 1 µM estradiol;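 active means compounds whose percent inhibition of the receptor-coactivator binding signal exceeds about 50% in the single-dose screen, limit read from the data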
Target sequence (Q92731 whole entry, looked up, the tested form may be a part): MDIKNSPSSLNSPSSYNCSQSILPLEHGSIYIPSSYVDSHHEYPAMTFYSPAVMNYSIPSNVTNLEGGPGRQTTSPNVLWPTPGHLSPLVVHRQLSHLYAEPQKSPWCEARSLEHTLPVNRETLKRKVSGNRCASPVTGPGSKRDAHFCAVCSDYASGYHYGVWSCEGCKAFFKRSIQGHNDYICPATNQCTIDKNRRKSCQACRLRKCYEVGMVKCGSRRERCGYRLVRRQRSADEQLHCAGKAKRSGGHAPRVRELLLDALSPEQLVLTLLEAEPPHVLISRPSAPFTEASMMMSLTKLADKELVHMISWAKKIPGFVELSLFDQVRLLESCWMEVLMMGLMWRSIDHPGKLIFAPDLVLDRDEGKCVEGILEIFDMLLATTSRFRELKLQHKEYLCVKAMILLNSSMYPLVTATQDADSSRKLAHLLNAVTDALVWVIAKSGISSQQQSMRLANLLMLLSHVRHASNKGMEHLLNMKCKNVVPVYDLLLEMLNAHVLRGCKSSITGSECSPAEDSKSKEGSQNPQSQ
Lung fibro prol: blocks proliferation of human lung fibroblasts | viability, % at 10 µM | 85,000 compounds, 1.1% hits | LL 47 human lung fibroblast viability, ATP luminescence; stronger effect = lower value | AID 719;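 active means viability at or below 50% in the single dose screen; inactive means viability above 50%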;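 further: compound exposure lasted 72 h before the ATP readout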
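Material: human LL 47 lung fibroblast cells; quantity: 1,150 cells/well; medium: IMEM plus 15% FBS; doses: 0.1% DMSO in all compound wells; timing: overnight attachment after seeding, then 72 h compound exposure at 37 °C; detection: CellTiter-Glo luminescence; measure: % viability of median cell-only signal; controls: cell-only wells, no compound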
HUVEC inhibit: inhibitors of human endothelial cell proliferation; 86,000 compounds, 1.1% hits; AID 648; HUVEC proliferation, CellTiter-Glo luminescence, 72 h; stronger effect = lower value; viability, % at 10 µM (by protocol);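 active means viability at or below 30%; inactive means viability above 30%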
H69AR inhibit: blocks growth of human H69AR lung tumor cells | H69AR lung tumor viability, ATP luminescence, 72 h; stronger effect = lower value | viability, % at 10 µM | 85,000 compounds, 6% hits | AID 598;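 active means viability at or below 40%; inactive means viability above 40%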;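 further: multidrug resistant small cell line overexpressing MRP-1 efflux transporter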
ERa SRC1 inh: ER-alpha (human) coactivator binding inhibition; P03372; TR-FRET ER-alpha LBD / SRC-1 peptide, estradiol-bound; inhibition, % at 25.6 µM; 86,000 compounds, 1.7% hits; in the data active means inhibition above about 50%
ERa SRC1 pot: ER-alpha (human) coactivator binding potentiation; P03372; AID 639; 86,000 compounds, 1.3% hits; TR-FRET ERalpha-LBD/SRC-Cy5 coactivator binding, 2 h; 100 = basal binding, no effect; coactivator binding (% of control), % at 25.6 µM; in the data active means activity above about 200%;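 further: binding measured in presence of low estradiol as agonist stimulus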
Of the large screens only hits and unclear results are named; the others gave an inactive call; [ ] = remark or other dose.

Cc1nc(SCC(=O)N2CCN(c3ccccc3)CC2)c2c(=O)n(C)c(=O)n(C)c2n1	none
CCC(CC)C(=O)NCCc1cc2c(C)ccc(C)c2[nH]c1=O	ERa SRC1 inh 54[fluorescence artefact?]
Cn1c(C(=O)OC(C(=O)NCc2ccco2)c2ccncc2)cc2sccc21 (configuration not stated)	none
CSc1nc2c(c(=O)[nH]1)C(c1cccs1)C1=C(CCCC1=O)N2 (configuration not stated)	ERb coact inh 56
C=CCn1cnc2c(c1=O)c1nc3ccccc3nc1n2/N=C/c1cccc(OC)c1	H69AR inhibit 22, ERa SRC1 inh 68[fluorescence artefact?]
O=c1[nH]c(CN2CCN(C/C=C/c3ccccc3)CC2)nc2cc(Cl)ccc12	HUVEC inhibit 28
CCOc1ccc(C2=Nn3c(nnc3-c3ccc(OC)cc3)SC2)cc1	Lung fibro prol 49, H69AR inhibit 14
CCOc1ccc(NC(=O)COC(=O)c2cccnc2)cc1	none
COc1ccc(NC(=O)/C(Cl)=C(/Cl)S(=O)(=O)Cc2ccc(C)cc2)cn1	Lung fibro prol 2.3, HUVEC inhibit 5.4
Cc1oc(-c2ccccc2)cc1C(=O)Nc1cccc(C(=O)O)c1	none
Oc1ccccc1-c1cc(C(F)(F)C(F)F)nc(-c2ccccc2)n1	none
Cc1cccc(NC(=S)N(CCN(C)C)C(C)c2ccccn2)c1 (configuration not stated)	none
CCOC(=O)N1CCN(C(=O)CSCC(=O)N=c2sc3ccccc3n2C)CC1	none
CN(c1ccc(F)cc1)S(=O)(=O)c1ccc2[nH]cc(C(=O)O)c(=O)c2c1	ERa SRC1 inh 55[fluorescence artefact?]
Cc1ccc2c(c1)CCCN2C(=O)c1c(C)noc1C	none
c1ccc2nc(-c3nc4ccccc4o3)ccc2c1	none
CSc1ccc(S(=O)(=O)NCc2ccccc2Cl)cc1	none
CCC1CCCCN1CC(=O)Nc1cc(C)nn1-c1nc(C)cc(C)n1 (configuration not stated)	H69AR inhibit 18.6
CCN(CC)CCNC1=CC(=O)OC12CCCCC2	none
COc1cccc(C(=O)CSc2nnc(-c3cc(OC)c(OC)c(OC)c3)o2)c1	none
COc1cc(C2c3c(oc4ccc(C)cc4c3=O)C(=O)N2c2cc(C)ccn2)cc(OC)c1OC (configuration not stated)	H69AR inhibit 32.1
COC(=O)c1oc2ccc(Br)cc2c1NC(=O)c1ccccc1	H69AR inhibit 29.7
Cc1ccc2c(c1)CCCN2C(=O)c1ccoc1C	H69AR inhibit 34
COc1ccccc1N=c1scc(-c2ccc3c(c2)NC(=O)CO3)n1CC1CCCO1 (configuration not stated)	none
Cc1cc2cc(CN(Cc3ccco3)C(=O)C3CCCCC3)c(=O)[nH]c2cc1C	H69AR inhibit 15.8
Nc1cc(N)cc(-c2nc3ccccc3[nH]2)c1	none
CCCCN1C2CCCC1CC(NC(=O)C1CCCCC1)C2 (configuration not stated)	none
CSc1ccc(C2C(C#N)=C(N)Oc3cc4c(cc32)OCO4)cc1 (configuration not stated)	H69AR inhibit 18.3
CCc1ccc2[nH]c(=O)c(CN(Cc3nnnn3C3CCCC3)C3CCCCC3)cc2c1	H69AR inhibit 12 (no result: Lung fibro prol)
Cc1noc(C)c1COC(=O)CCc1nc2ccccc2c(=O)[nH]1	none
COC(=O)c1ccc(-c2n[nH]c(=O)c3ccccc23)cc1	ERa SRC1 pot 296[fluorescence artefact?]
Cn1cc(/C=N/n2cnc3scc(-c4ccccc4)c3c2=O)c2ccccc21	H69AR inhibit 28.3
O=C(NCC12CC3CC(CC(C3)C1)C2)c1cc2n(n1)C(C(F)(F)F)CC(c1ccco1)N2 (configuration not stated)	H69AR inhibit 34
COc1cc(OC)cc(C(=O)NC2CCN(CC(=O)Nc3cccc4ccccc34)CC2)c1	H69AR inhibit 38.8
O=C(OCCn1cncn1)c1cc2ccccc2oc1=O	none
Cc1ccc2c(c1)[nH]c1c(N3CCN(Cc4ccccc4)CC3)ncnc12	HUVEC inhibit 15.4
CCCCSc1nnc([C@@H](NC(=O)OC(C)(C)C)C(C)C)o1	none
CCOc1cc(C2c3c(oc4cc(C)c(Cl)cc4c3=O)C(=O)N2Cc2ccco2)ccc1O (configuration not stated)	H69AR inhibit 3.1, ERa SRC1 inh 84[fluorescence artefact?]
CCOc1cccc(-c2nnc3sc(-c4ccco4)nn23)c1	ERa SRC1 pot 244
